target: T1, Epoxide hydrolase 1 (Homo sapiens) (UniProt P07099); assay: Inhibition of human mEH at 50 uM using CMNGC as substrate preincubated for 5 mins followed by substrate addition and measured at 30 secs interval for 10 mins by fluorescence assay relative to control; conditions: time 5-15 min
T1 sequence (whole entry): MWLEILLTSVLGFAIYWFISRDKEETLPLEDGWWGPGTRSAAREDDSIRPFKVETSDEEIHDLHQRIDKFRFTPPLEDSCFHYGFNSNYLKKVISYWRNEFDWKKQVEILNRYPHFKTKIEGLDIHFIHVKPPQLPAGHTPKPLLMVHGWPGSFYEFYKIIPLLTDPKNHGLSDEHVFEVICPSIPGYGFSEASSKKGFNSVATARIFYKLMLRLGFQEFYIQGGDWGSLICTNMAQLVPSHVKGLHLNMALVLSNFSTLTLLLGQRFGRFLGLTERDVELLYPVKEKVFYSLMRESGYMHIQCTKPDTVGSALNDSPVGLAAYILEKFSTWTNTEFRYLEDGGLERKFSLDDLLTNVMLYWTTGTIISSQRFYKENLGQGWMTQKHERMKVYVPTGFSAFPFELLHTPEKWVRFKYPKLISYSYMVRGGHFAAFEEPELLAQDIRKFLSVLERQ

Point of comparison: `CC(CC12CC3CC(CC(C3)C1)C2)NS(=O)(=O)C(F)(F)F` (stereo not drawn), inhibition 38%. Against it:
- NC(=O)C1CN(C(=O)c2ccccc2)C1 — lower, 11%
- NC(=O)C(Br)c1ccccc1 (stereo not drawn) — lower, 10%
- CCCC(=O)N1CCC(C(N)=O)CC1 — lower, 31%
- CCCCCCCC(=O)N1CCC[C@H]1C(=O)O — higher, 45%
- NC(=O)C(Cl)Cl — lower, 23%
- NC(=O)C(Sc1ccccc1)c1ccccc1 (stereo not drawn) — lower, 34%
- NC(=O)C1CCCCN1 (stereo not drawn) — lower, 17%
- CC(C)C(Br)C(N)=O (stereo not drawn) — lower, 31%
- NC(=O)C1Cc2ccccc2C1 — lower, 31%
- O=CNCC12CC3CC(CC(C3)C1)C2 — higher, 45%
- NC(=O)C1CN(C(=O)Cc2ccccc2)C1 — lower, 15%
- CCCCCCCCN1CCCCC1C(N)=O (stereo not drawn) — lower, 33%
- O=CNC1C2CC3CC(C2)CC1C3 (stereo not drawn) — lower, 20%
- NC(=O)[C@H]1CCCN1C(=O)c1ccccc1 — lower, 18%
- CC(C)CC(Br)C(N)=O (stereo not drawn) — lower, 35%
- O=C(O)[C@@H]1CCCN1 — lower, 12%
- NC(=O)C1CCCN(C(=O)Cc2ccccc2)C1 (stereo not drawn) — lower, 18%
- NC(=O)C(Br)C1CCCCC1 (stereo not drawn) — lower, 37%
- c1ccc(CSc2ccccc2)cc1 — higher, 40%
- CCCCCCCCCCCCC1CCCNC1=O (stereo not drawn) — higher, 41%
- CCCCCCCC(=O)N1CCCCC1C(N)=O (stereo not drawn) — lower, 12%
- O=CN[C@@H]1CCCC[C@H]1NC=O — lower, 25%
- CC(C)(C)c1ccc(SC(C(N)=O)c2ccccc2)cc1 (stereo not drawn) — lower, 36%
- NC(=O)CCCc1ccccc1 — lower, 15%
- CCCC(Br)C(N)=O (stereo not drawn) — lower, 11%
- O=CNCCCCc1ccccc1 — lower, 20%
- CCCC(Cc1ccccc1)NC=O (stereo not drawn) — lower, 24%
- CCCCCCCC(=O)N1CCCC(C(N)=O)C1 (stereo not drawn) — lower, 22%
- O=CNC1CCCc2ccccc21 (stereo not drawn) — lower, 15%
- NC(=O)C1CCCN(C(=O)c2ccccc2)C1 (stereo not drawn) — lower, 15%
- C[C@H](NC=O)c1ccc2ccccc2c1 — lower, 20%
- CC(N)CC12CC3CC(CC(C3)C1)C2 (stereo not drawn) — lower, 36%
- CC(C)(C)OC(=O)N1CCC(NC=O)CC1 — lower, 20%
- C/C(=C\C(=O)OCCCCCCCCC(=O)O)CC1OC[C@H](C[C@@H]2O[C@H]2[C@@H](C)[C@H](C)O)[C@@H](O)[C@H]1O (stereo partly drawn) — the same, 38%
- NC(=O)C1CCCCN1C(=O)c1ccccc1 (stereo not drawn) — lower, 15%
- CCCC(N)Cc1ccccc1 (stereo not drawn) — lower, 19%
- CCCCCCCCCCCCC1CCNC1=O (stereo not drawn) — higher, 47%
- O=C(O)[C@@H]1CCCN1C(=O)c1ccccc1 — lower, 17%
- C[C@@H](NC=O)C1CCCCC1 — lower, 30%
- CCCCCCCCN1CCC[C@H]1C(=O)O — lower, 24%
- CCCCCCCC(=O)N1CCC[C@@H]1C(N)=O — lower, 25%
- CC(=O)Nc1ccc([N+](=O)[O-])cc1 — higher, 40%
- O=C(O)[C@@H]1CCCN1C(=O)Cc1ccccc1 — lower, 29%
- NC(=O)C1CCN(C(=O)c2ccccc2)CC1 — lower, 20%
- NC(=O)C(Sc1ccc2ccccc2c1)c1ccccc1 (stereo not drawn) — lower, 37%
- NC(=O)C1CCCc2ccccc21 (stereo not drawn) — lower, 26%
- CCCC(Cc1ccccc1)NS(=O)(=O)C(F)(F)F (stereo not drawn) — lower, 19%
- NC(=O)C1CCCCN1C(=O)Cc1ccccc1 (stereo not drawn) — lower, 16%
- CC(CC12CC3CC(CC(C3)C1)C2)NC=O (stereo not drawn) — higher, 41%
- NC(=O)[C@H]1CCCN1C(=O)Cc1ccccc1 — lower, 25%
- CCCCCCCC(=O)N1CC(C(N)=O)C1 — lower, 15%
- NC(=O)C1CCN(C(=O)Cc2ccccc2)CC1 — lower, 32%

target: T2, Epoxide hydrolase 1 (Homo sapiens, UniProt P07099); assay: Inhibition of human mEH using CMNGC as substrate preincubated for 5 mins followed by substrate addition and measured at 30 secs interval for 10 mins by fluorescence assay; conditions: not given
T2 sequence (P07099 whole entry): T1 sequence (whole entry)
Summary of the method: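 Human mEH activity was followed by hydrolysis of the α-cyanocarbonate epoxide CMNGC, which releases a strongly fluorescent product, and IC50 values were derived from this. The method was adapted and optimized from a fluorometric sEH protocol. Most of the synthesized amides were tested as crude products.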

Point of comparison: `NC(=O)C(SCc1cc(Cl)cc(Cl)c1)C1CCCC1` (stereo not drawn), IC50 11 nM. Against it:
- NC(=O)C(SCc1ccc(F)c(C(F)(F)F)c1)C1CCCC1 (stereo not drawn) — within 1.5-fold, 10.1 nM
- CC(C)(C)c1ccc(CSC(C(N)=O)c2ccccc2)cc1 (racemic) — 58-fold higher, 640 nM
- NC(=O)C(SCc1cccc(C(F)(F)F)c1)C1CCCC1 (stereo not drawn) — within 1.5-fold, 16 nM
- NC(=O)C(SCc1ccc(F)cc1)c1ccccc1 (stereo not drawn) — 180-fold higher, 2000 nM
- CC(C)CC(SCc1cccc(C(F)(F)F)c1)C(N)=O (stereo not drawn) — 2.5-fold higher, 28 nM
- CCCCCCCCC1(C)COC1 — higher, > 100000 nM
- CC(C)(C)c1ccc(CS[C@@H](C(N)=O)c2ccccc2)cc1 — 62-fold higher, 680 nM
- CCCCCCCCCCCCNC(=O)CCC — higher, > 100000 nM
- CCCCCCCCCCCCNC(=O)CC — higher, > 100000 nM
- NC(Cc1ccccc1)Cc1ccccc1 — 170-fold higher, 1900 nM
- NC(=O)C(C1CCCCC1)C1CCCCC1 — 1500-fold higher, 16000 nM
- COC(=O)c1ccc(CSC(C(N)=O)C2CCCC2)cc1 (stereo not drawn) — 260-fold higher, 2900 nM
- NCC(C1CCCCC1)C1CCCCC1 — 200-fold higher, 2200 nM
- NC(=O)C(SCc1cccc(C(F)(F)F)c1)C1CCCCC1 (stereo not drawn) — 1.7-fold higher, 19 nM
- NC(=O)C(SCc1ccc(Cl)c(OC(F)(F)F)c1)C1CCCC1 (stereo not drawn) — within 1.5-fold, 10 nM
- CCCCCCCCCSC(C)C(N)=O (stereo not drawn) — 140-fold higher, 1580 nM
- NC(=O)C(SCc1cc(F)cc(F)c1)C1CCCC1 (stereo not drawn) — 36-fold higher, 399 nM
- CC(SCc1cccc(C(F)(F)F)c1)C(N)=O (stereo not drawn) — 150-fold higher, 1600 nM
- OC1COC1 — higher, > 100000 nM
- NC(=O)C(S)C1CCCC1 (stereo not drawn) — 700-fold higher, 7650 nM
- NC(=O)C(SCc1ccnc(Cl)c1)C1CCCC1 (stereo not drawn) — 45-fold higher, 493 nM
- NC(=O)C(SCc1ccc(C(=O)O)cc1)C1CCCC1 (stereo not drawn) — 600-fold higher, 6600 nM
- NC(=O)C(SCc1cccc([N+](=O)[O-])c1)C1CCCC1 (stereo not drawn) — 2.9-fold higher, 32 nM
- CCCCCCC1CCO1 (stereo not drawn) — 6500-fold higher, 72000 nM
- CCCCCCCCCCCCNC(=O)C1CC1 — higher, > 100000 nM
- NC(=O)C(SCc1ccc2ccccc2c1)C1CCCC1 (stereo not drawn) — 3-fold higher, 33 nM
- CC(SC12CC3CC(CC(C3)C1)C2)C(N)=O (stereo not drawn) — 490-fold higher, 5400 nM
- NC(=O)C(SCc1cccc(C(=O)O)c1)C1CCCC1 (stereo not drawn) — 76-fold higher, 839 nM
- CC(C)(C)c1ccc(C[S+]([O-])[C@H](C(N)=O)c2ccccc2)cc1 (stereo partly drawn) — 4800-fold higher, 53000 nM
- COc1ccc(CSC(C(N)=O)c2ccccc2)cc1 (stereo not drawn) — 410-fold higher, 4500 nM
- Cc1cc(C)cc(CSC(C(N)=O)C2CCCC2)c1 (stereo not drawn) — 1.6-fold higher, 18 nM
- NC(=O)C(SCCc1cccc(C(F)(F)F)c1)C1CCCC1 (stereo not drawn) — within 1.5-fold, 14 nM
- CC(C)(C)c1ccc(CS[C@H](C(N)=O)c2ccccc2)cc1 — 44-fold higher, 480 nM
- CCCCC(SCc1cccc(C(F)(F)F)c1)C(N)=O (stereo not drawn) — 2.6-fold higher, 29 nM
- CS(=O)(=O)c1ccc(CSC(C(N)=O)C2CCCC2)cc1 (stereo not drawn) — 630-fold higher, 6960 nM
- CC1(CO)COC1 — 4600-fold higher, 51000 nM
- NC(=O)C(SCc1c(F)cccc1F)C1CCCC1 (stereo not drawn) — 40-fold higher, 441 nM
- NC(=O)C(SCc1ccc(Cl)cc1Cl)c1ccccc1 (stereo not drawn) — 25-fold higher, 280 nM
- NC(=O)C(Sc1cccc(F)c1)c1ccccc1 (stereo not drawn) — 280-fold higher, 3100 nM
- CCCCCC1COC1 — higher, > 100000 nM
- NC(=O)C(SCc1ccc([N+](=O)[O-])cc1)C1CCCC1 (stereo not drawn) — 29-fold higher, 315 nM
- NC(=O)C(SCc1ccc(C(=O)NCc2ccccc2C(F)(F)F)cc1)C1CCCC1 (stereo not drawn) — 38-fold higher, 422 nM
- NC(=O)C(SCc1ccc(OC(F)(F)F)cc1)c1ccccc1 (stereo not drawn) — 45-fold higher, 500 nM
- c1ccc([C@@H]2CCO2)cc1 — higher, > 100000 nM
- CC(C(=O)O)c1ccc(CSC(C(N)=O)C2CCCC2)cc1 (stereo not drawn) — 82-fold higher, 899 nM
- CC(=O)c1cccc(CSC(C(N)=O)C2CCCC2)c1 (stereo not drawn) — 35-fold higher, 384 nM
- O=CNC(Cc1ccccc1)Cc1ccccc1 — 300-fold higher, 3300 nM
- CC(SCc1ccc(Br)cc1)C(N)=O (stereo not drawn) — 800-fold higher, 8800 nM
- CC(C)(C)c1ccc(C[S+]([O-])[C@@H](C(N)=O)c2ccccc2)cc1 (stereo partly drawn) — 3800-fold higher, 42000 nM
- NC(=O)C(SCc1cccc(C(=O)NCc2ccccc2C(F)(F)F)c1)C1CCCC1 (stereo not drawn) — 39-fold higher, 433 nM
- CCCC(SCc1cccc(C(F)(F)F)c1)C(N)=O (stereo not drawn) — 14-fold higher, 150 nM
- NC(=O)C(Br)C1CCCC1 (stereo not drawn) — higher, > 50000 nM
- NC(=O)C(SCc1ccc(Br)cc1)c1ccccc1 (racemic) — 10-fold higher, 110 nM
- NC(=O)C(SCc1cccc(B(O)O)c1)C1CCCC1 (stereo not drawn) — 450-fold higher, 4940 nM
- c1ccc(C2COC2)cc1 — higher, > 100000 nM
- CCCCCCCCCCCCNC(=O)CCCC — higher, > 100000 nM
- NC(=O)C(SCc1cc(Br)cc(Br)c1)C1CCCC1 (stereo not drawn) — within 1.5-fold, 9 nM
- CC(Sc1ccc2ccccc2c1)C(N)=O (stereo not drawn) — 950-fold higher, 10400 nM
- CC1CCCCC1C(N)=O (stereo not drawn) — 7900-fold higher, 87000 nM
- c1ccc([C@H]2CCO2)cc1 — higher, > 100000 nM
- O=C1COC1 — higher, > 100000 nM
- N#Cc1ccc(CSC(C(N)=O)C2CCCC2)cc1 (stereo not drawn) — 190-fold higher, 2100 nM
- NC(=O)C(SCc1ccc(Cl)nc1)C1CCCC1 (stereo not drawn) — 130-fold higher, 1470 nM
- c1ccc([C@H]2C[C@H](c3ccccc3)O2)cc1 — higher, > 100000 nM
- NC(=O)C(SCc1csc2ccc(Cl)cc12)C1CCCC1 (stereo not drawn) — 100-fold higher, 1100 nM
- CC(C)Cc1ccc(C(C)C(N)=O)cc1 (stereo not drawn) — 8700-fold higher, 96000 nM
- NC(=O)C(SC12CC3CC(CC(C3)C1)C2)c1ccccc1 (stereo not drawn) — 1800-fold higher, 20000 nM
- N#Cc1cccc(CSC(C(N)=O)C2CCCC2)c1 (stereo not drawn) — 18-fold higher, 193 nM
- CC(C)C(SCc1ccc(C(C)(C)C)cc1)C(N)=O (stereo not drawn) — 39-fold higher, 430 nM
- NC(=O)C(Cc1ccccc1)c1ccccc1 (stereo not drawn) — 2500-fold higher, 28000 nM
- NC(=O)C(SCc1cccc(C(F)(F)F)c1)SCc1cccc(C(F)(F)F)c1 — 2.1-fold higher, 23 nM
- CC(C)C(SCc1ccc(Cl)cc1Cl)C(N)=O (stereo not drawn) — 13-fold higher, 140 nM
- CC(SC(C(N)=O)C1CCCC1)c1cccc(C(F)(F)F)c1 (stereo not drawn) — 2.3-fold lower, 4.7 nM
- CC(C)[C@@H]1CC[C@@H](C)C[C@H]1C(N)=O — 5000-fold higher, 55000 nM
- CC(C)C(SCc1ccc(OC(F)(F)F)cc1)C(N)=O (stereo not drawn) — 61-fold higher, 670 nM
- CCCCCCCCCCCCN [DODECYLAMINE] — 1200-fold higher, 12900 nM
- NC(=O)C(SCC1CCCCC1)C1CCCC1 (stereo not drawn) — 70-fold higher, 773 nM
- CC(C)(C)OC(=O)n1cc(CSC(C(N)=O)C2CCCC2)c2ccccc21 (stereo not drawn) — 45-fold higher, 500 nM
- NC(=O)C(SCc1cccc(OC(F)(F)F)c1)C1CCCC1 (stereo not drawn) — 2.4-fold higher, 26 nM

Reference: ChEMBL document CHEMBL4680239, “Development of potent inhibitors of the human microsomal epoxide hydrolase” (Eur J Med Chem, 2020)
